One compound from PubChem BioAssay AID651830 (Vanderbilt Specialized Chemistry Center, 2012) can be followed below.

The experiment in a line: radioligand displacement at receptors, transporters, channels – biochemical, Eurofins PanLabs, radioligand binding, selectivity assay for mGlu3 NAM project, profiling panel (AID 651830). The note with it: at 10 µM, stronger effect = higher value. In a few lines: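 Also added: radioligand selective for each panel target / Read-out basis: % inhibition of radioligand binding / Signal: radioligand displacement measurement in binding assay / Controls: reference standards included in every assay run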
A general note: Displacement assays read how much labelled ligand stays bound in the presence of the test substance.

The source made the active and inactive calls.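 How the source made its calls: active means inhibition above 50% in the panel binding assay; inactive means inhibition of 50% or less.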

Regarding `COc1ccc(C#Cc2ccc(C(=O)N3CCC[C@@H](O)C3)c(F)c2)cc1`, the inhibition is 74% (active). Moreover, the inhibition (measured here: 5-HT1A binding) turned out to be 71%. In addition, the inhibition (measured here: 5-HT2B binding) was -12%. Also, where the note is “measured here: N-type calcium channel binding”, the inhibition was 22%. For the setting “measured here: P2X binding”, the inhibition is 31%. The inhibition (measured here: adenosine A3 binding) came out at 45%. The inhibition (measured here: alpha1D adrenergic binding) was 20%. The inhibition (measured here: dopamine D3 binding) is 24%. The inhibition (measured here: hERG binding) stood at 28%. Further, the inhibition (measured here: kainate receptor binding) was determined as 19%. For the same compound, the inhibition (measured here: norepinephrine transporter binding) is 25%. The inhibition (measured here: serotonin transporter binding) is -1%. The inhibition (measured here: sigma1 binding) was 33%.

Broadly, the inhibition is the change of the read-out against control, counted positive when it falls.
